Experimental data taken from ChEMBL document CHEMBL1141882, “Synthesis and biological testing of purine derivatives as potential ATP-competitive kinase inhibitors” (J Med Chem, 2005).

Assays:
[1] = biological target: Rho-associated protein kinase 2 (Homo sapiens) (UniProt O75116); assay: Inhibition of human Rho-dependent protein kinase-II at 30 uM
[2] = biological target: cAMP-dependent protein kinase (PKA) (Homo sapiens) (UniProt P22694+P17612+P22612); assay: Inhibition of human cAMP-dependent protein kinase (PKA); assay type: protein assay; set-up: concentration or dose not given beside the values; conditions: concentration not given here
[3] = biological target: Mitogen-activated protein kinase 1 (Homo sapiens) (UniProt P28482); assay: Inhibition of human Mitogen-activated protein kinase 2 at 30 uM
In short: (§1)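 Kinase activity assayed with ATP at 100 µM, deliberately higher than usual assay ATP levels because the inhibitors are assumed ATP-competitive. Results are reported as percent inhibition of each kinase.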

[4] = biological target: Mitogen-activated protein kinase 10 (Rattus norvegicus) (UniProt P49187); assay: Inhibition of rat c-Jun N-terminal kinase-3 at 30 uM
In short: as §1

[5] = biological target: Mitogen-activated protein kinase 8 (Homo sapiens) (UniProt P45983); assay: Inhibition of human c-Jun N-terminal kinase-1 alpha-1 at 30 uM
In short: as §1

[6] = biological target: RAC-alpha serine/threonine-protein kinase (Homo sapiens) (UniProt P31749); assay: Inhibition of human Protein kinase B alpha at 30 uM
In short: as §1

[7] = biological target: RAF proto-oncogene serine/threonine-protein kinase (Homo sapiens) (UniProt P04049); assay: Inhibition of human RAF proto-oncogene serine/threonine-protein kinase at 30 uM
In short: as §1

[8] = biological target: Protein kinase C alpha type (Homo sapiens) (UniProt P17252); assay: Inhibition of human Protein kinase C alpha; set-up: concentration or dose not given beside the values; conditions: concentration not given here
[9] = biological target: Tyrosine-protein kinase Lck (Homo sapiens) (UniProt P06239); assay: Inhibition of human lymphocyte protein tyrosine kinase Lck at 30 uM
In short: as §1

[10] = biological target: Dual specificity mitogen-activated protein kinase kinase 1 (Homo sapiens) (UniProt Q02750); assay: Inhibition of human Mitogen activated protein kinase kinase 1 (MEK1) at 30 uM
In short: as §1

[11] = biological target: Glycogen synthase kinase-3 beta (Homo sapiens) (UniProt P49841); assay: Inhibition of human Glycogen synthase kinase-3 beta at 30 uM
In short: as §1

[12] = biological target: Mitogen-activated protein kinase 9 (Homo sapiens) (UniProt P45984); assay: Inhibition of human c-Jun N-terminal kinase-2 alpha-2 at 30 uM
In short: as §1

[13] = biological target: Mitogen-activated protein kinase 14 (Homo sapiens) (UniProt Q16539); assay: Inhibition of human stress-activated protein kinase-2 alpha (p38 MAP-kinase) at 30 uM
In short: as §1

[14] = biological target: Ca2+/calmodulin-dependent protein kinase II (CaM kinase II) (Rattus norvegicus) (UniProt P11275+P08413+P15791+P11730); assay: Inhibition of rat Calcium/calmodulin-dependent protein kinase type II at 30 uM; assay type: protein assay
In short: as §1

RAC-alpha serine/threonine-protein kinase (Homo sapiens), sequence (P31749 whole entry): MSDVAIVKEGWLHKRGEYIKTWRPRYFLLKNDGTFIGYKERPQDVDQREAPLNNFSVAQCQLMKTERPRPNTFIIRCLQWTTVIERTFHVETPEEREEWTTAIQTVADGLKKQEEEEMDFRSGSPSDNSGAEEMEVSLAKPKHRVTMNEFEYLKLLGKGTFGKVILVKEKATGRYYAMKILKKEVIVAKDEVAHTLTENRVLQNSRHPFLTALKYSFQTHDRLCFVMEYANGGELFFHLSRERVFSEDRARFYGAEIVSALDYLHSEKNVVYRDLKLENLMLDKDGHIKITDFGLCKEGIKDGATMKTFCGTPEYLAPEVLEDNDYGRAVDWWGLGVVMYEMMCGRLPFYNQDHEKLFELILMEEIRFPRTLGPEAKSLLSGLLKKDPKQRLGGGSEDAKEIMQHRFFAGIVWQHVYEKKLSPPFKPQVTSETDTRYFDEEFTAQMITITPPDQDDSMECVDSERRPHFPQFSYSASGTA
Dual specificity mitogen-activated protein kinase kinase 1 (Homo sapiens), sequence (Q02750 whole entry): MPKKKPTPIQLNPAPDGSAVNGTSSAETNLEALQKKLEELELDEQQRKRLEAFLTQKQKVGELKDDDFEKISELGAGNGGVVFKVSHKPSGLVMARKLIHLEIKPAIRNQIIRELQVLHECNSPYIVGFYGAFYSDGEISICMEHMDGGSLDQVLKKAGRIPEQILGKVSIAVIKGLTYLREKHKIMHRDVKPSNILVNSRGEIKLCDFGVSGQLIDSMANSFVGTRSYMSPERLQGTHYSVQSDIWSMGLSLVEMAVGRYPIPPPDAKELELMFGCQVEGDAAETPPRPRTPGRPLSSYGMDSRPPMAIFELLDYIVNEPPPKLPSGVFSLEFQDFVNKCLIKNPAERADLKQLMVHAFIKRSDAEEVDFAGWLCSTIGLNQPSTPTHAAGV
Rho-associated protein kinase 2 (Homo sapiens), sequence (O75116 whole entry, looked up): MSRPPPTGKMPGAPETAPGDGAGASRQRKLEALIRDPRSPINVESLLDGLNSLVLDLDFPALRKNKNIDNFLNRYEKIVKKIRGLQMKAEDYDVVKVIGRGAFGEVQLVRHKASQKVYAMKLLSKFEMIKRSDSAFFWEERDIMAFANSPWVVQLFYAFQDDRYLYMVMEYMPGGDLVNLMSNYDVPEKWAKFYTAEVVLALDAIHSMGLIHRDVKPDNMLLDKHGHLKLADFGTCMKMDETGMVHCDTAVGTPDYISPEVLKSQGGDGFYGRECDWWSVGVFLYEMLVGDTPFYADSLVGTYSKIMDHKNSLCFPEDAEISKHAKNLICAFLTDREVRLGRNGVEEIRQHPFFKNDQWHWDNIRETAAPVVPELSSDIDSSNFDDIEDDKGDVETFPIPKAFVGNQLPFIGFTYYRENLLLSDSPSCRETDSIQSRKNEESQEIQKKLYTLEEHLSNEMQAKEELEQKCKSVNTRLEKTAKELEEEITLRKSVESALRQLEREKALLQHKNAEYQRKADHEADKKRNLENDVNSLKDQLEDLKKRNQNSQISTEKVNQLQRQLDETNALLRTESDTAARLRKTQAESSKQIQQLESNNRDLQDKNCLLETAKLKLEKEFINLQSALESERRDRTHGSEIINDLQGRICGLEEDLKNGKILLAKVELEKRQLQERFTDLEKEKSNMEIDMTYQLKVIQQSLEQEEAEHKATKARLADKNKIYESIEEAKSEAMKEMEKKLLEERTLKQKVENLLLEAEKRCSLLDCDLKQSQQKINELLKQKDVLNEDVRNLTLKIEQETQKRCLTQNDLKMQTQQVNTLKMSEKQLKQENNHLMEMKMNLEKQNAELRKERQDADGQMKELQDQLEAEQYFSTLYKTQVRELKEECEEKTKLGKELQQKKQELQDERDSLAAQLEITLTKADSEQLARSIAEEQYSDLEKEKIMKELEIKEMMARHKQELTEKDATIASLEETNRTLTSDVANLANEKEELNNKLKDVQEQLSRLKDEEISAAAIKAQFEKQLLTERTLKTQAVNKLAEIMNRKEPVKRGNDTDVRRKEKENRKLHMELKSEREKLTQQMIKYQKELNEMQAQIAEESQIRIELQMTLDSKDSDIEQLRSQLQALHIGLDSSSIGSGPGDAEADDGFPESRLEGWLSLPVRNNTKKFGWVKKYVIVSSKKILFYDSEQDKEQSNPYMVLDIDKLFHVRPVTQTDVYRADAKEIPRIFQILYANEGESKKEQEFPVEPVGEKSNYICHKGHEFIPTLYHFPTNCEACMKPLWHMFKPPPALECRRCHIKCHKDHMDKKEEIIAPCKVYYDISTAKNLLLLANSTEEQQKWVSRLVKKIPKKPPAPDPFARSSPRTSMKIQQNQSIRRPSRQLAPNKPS
Mitogen-activated protein kinase 10 (Rattus norvegicus), sequence (P49187 whole entry): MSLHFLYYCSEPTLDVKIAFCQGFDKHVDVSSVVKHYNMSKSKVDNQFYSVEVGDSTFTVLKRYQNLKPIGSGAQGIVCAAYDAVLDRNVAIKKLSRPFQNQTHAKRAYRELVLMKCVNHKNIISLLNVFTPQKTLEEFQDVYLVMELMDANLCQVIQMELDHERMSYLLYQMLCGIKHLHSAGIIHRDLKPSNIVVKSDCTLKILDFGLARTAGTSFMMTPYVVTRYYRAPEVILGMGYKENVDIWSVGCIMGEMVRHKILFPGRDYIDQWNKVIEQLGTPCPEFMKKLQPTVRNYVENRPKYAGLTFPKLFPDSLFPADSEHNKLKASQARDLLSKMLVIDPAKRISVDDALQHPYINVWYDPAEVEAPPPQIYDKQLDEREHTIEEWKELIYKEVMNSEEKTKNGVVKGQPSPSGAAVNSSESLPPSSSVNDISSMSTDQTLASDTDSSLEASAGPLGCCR
Mitogen-activated protein kinase 1 (Homo sapiens), sequence (P28482 whole entry): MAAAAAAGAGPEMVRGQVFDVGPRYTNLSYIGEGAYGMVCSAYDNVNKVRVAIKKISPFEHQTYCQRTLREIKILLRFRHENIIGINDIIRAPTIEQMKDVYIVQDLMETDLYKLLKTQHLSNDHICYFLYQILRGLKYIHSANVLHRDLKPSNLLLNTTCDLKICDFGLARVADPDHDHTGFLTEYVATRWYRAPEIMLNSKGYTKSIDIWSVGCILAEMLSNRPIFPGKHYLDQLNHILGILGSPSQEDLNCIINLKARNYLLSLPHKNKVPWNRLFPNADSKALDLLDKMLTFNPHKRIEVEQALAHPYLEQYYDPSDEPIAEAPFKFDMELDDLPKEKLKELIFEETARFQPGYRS
Tyrosine-protein kinase Lck (Homo sapiens), sequence (P06239 2-509 limits assumed): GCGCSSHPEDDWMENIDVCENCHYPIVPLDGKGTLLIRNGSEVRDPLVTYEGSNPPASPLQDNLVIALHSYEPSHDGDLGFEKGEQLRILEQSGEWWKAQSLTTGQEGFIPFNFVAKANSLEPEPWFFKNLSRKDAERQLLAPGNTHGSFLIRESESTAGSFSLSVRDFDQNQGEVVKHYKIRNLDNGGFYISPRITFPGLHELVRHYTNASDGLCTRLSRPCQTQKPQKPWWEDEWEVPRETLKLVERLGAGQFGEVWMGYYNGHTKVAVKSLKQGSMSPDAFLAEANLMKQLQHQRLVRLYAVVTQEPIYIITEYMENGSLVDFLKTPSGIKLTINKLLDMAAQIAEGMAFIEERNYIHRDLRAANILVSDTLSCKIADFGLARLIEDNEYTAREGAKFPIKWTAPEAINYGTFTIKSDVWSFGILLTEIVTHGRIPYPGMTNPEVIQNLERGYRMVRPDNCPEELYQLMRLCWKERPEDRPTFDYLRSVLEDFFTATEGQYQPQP
Mitogen-activated protein kinase 8 (Homo sapiens), sequence (P45983 whole entry): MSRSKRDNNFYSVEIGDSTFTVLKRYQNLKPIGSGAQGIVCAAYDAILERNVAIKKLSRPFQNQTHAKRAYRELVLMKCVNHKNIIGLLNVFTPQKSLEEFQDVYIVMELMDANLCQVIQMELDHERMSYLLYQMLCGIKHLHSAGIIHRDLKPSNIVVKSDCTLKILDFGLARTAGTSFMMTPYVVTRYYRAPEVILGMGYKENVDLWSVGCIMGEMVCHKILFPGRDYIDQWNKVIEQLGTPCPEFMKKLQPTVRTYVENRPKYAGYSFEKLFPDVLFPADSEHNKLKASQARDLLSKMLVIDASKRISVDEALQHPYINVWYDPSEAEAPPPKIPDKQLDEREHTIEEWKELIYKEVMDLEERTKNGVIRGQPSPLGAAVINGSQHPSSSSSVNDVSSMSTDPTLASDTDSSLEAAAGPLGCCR

SMILES | inhibition [1] | inhibition [2] | inhibition [3] | inhibition [4] | inhibition [5] | inhibition [6] | inhibition [7] | inhibition [8] | inhibition [9] | inhibition [10] | inhibition [11] | inhibition [12] | inhibition [13] | inhibition [14]
Cn1cnc2c(Sc3ccccc3)ncnc21 | 6% | 0% | 12% | 7% | 3% | 0% | 10% | 13% | 6% | 3% | 3% | 6% | 17% | 8%
Cn1cnc2c(/C=C/c3ccccc3)ncnc21 | 0% | 0% | 0% | 8% | 0% | 0% | 8% | 7% | 1% | 0% | 0% | 0% | 12% | 4%
Cn1cnc2c(Nc3ccccc3)ncnc21 | 0% | 0% | 42% | 5% | 0% | 0% | 44% | 2% | 18% | 4% | 26% | 0% | 0% | 0%
Clc1ncnc2ncn(Cc3ccccc3)c12 | 6% | 0% | 1% | 11% | 0% | 0% | 12% | 12% | 0% | 0% | 9% | 1% | 7% | 0%

The remaining lines, values ahead:

inhibition [1] | inhibition [2] | inhibition [3] | inhibition [4] | inhibition [5] | inhibition [6] | inhibition [7] | inhibition [8] | inhibition [9] | inhibition [10] | inhibition [11] | inhibition [12] | inhibition [13] | inhibition [14] | SMILES
36% | 0% | 4% | 0% | 0% | 0% | 22% | 23% | 56% | 41% | 11% | 0% | 56% | 6% | c1ccc(Sc2[nH]cnc3nccc2-3)cc1
28% | 14% | 17% | 10% | 0% | 0% | 14% | 6% | 19% | 9% | 0% | 0% | 7% | 0% | Nc1[nH]cnc2ncnc1-2
2% | 0% | 0% | 0% | 0% | 3% | 0% | 0% | 0% | 0% | 2% | 0% | 1% | 8% | Fc1ccc(Cc2[nH]cnc3ncnc2-3)cc1
28% | 13% | 12% | 7% | 1% | 4% | 53% | 11% | 22% | 7% | 35% | 0% | 50% | 0% | c1ccc(CSc2ncnc3[nH]cnc23)cc1
37% | 10% | 12% | 8% | 0% | 0% | 29% | 9% | 13% | 2% | 0% | 1% | 72% | 0% | Fc1ccc(Sc2ncnc3[nH]cnc23)cc1
